From PubChem BioAssay
Only a selection was taken, and hits are over-represented in it overall.
Hsp70 act – switches on Hsp70 transcription. HeLa Hsp70 promoter luciferase reporter, luminescence; scaled: vehicle 0, proteasome-inhibitor control 100%. activation, % at 10 µM. 200,000 compounds, 0.04% hits;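 active = activation above the mean across all tested compounds plus 3 SD, cutoff set per campaign, cut at about 5.5% in these data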;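 note: 100% = MG132 at 30 µM as the positive control and 0% = DMSO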
Lmaj promast – Leishmania major promastigote growth inhibition; inhibition, % at 10 µM; 200,000 compounds, 9% hits; Leishmania major promastigotes, resazurin fluorescence viability; AID 1063; in the data active = inhibition above about 50%;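 note: promastigotes grown with compound for 44 hours at 28 °C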
T cruzi repl – blocks replication of Trypanosoma cruzi; T. cruzi beta-gal in NIH3T3, luminescence, 90 h; inhibition, % (concentration not given with the values); 300,000 compounds, 1.4% hits; AID 1885;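 active = mean inhibition across valid replicates above about 55%, limit read from the data; inconclusive = mean below that limit but half or more replicates reach it; inactive = mean below it, under half of replicates reach it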;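 note: signal also drops with host cell toxicity which is not excluded here; 0% = plate median of DMSO wells and 100% = zero luminescence signal; higher percent means less beta-gal luminescence so fewer parasites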
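Test system: β-gal T. cruzi (Tulahuen C4) inside NIH/3T3 cells / Quantity: 5,000 cells/well / Measured by: luminescence from GalScreen with 0.05% NP40, read after 60 min / Medium: DMEM plus 2% FBS / Measure: parasite load inhibition, % / Reagent: Tulahuen C4 trypomastigotes, 5000/well / Schedule: co-culture of at least 90 h after 3 h attachment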
HSF1 inhib – HSF1 inhibition. NIH3T3-HGL HSE-luciferase, MG132-induced, luminescence 8 h; active compounds read low. activity change, negative = inhibition, % at 7.5 µM (by protocol). 300,000 compounds, 0.77% hits;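 active = more than half of replicate wells show activity change below -50%, luminescence cut by over half; inconclusive = some wells, but at most half, below -50%; inactive = no replicate well below -50%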;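 note: luciferase reports HSF-1 transcriptional activity via heat shock element; 0% = median of DMSO wells and -100% = zero luminescence signal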
HSF-1 act – increases HSF-1 driven luciferase reporter signal. AID 504408. 300,000 compounds, 1.7% hits. NIH3T3-HGL HSF-1 luciferase reporter, MG132, 8 h; 100% = twice DMSO control signal. activation, % at 9 µM;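 active = mean replicate activation of at least 50% with a set share of replicates each reaching 50%; inconclusive = only one of those two conditions met; inactive = mean below 50% and too few replicates reaching it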;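 note: 0% = median of the neutral control wells and 100% = twice that signal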
* = called active by the depositor; ? = inconclusive; . = no result given.

SMILES | Hsp70 act | Lmaj promast | T cruzi repl | HSF1 inhib | HSF-1 act
Cc1cc(Cl)c(OCCOCCN2CCC(C)CC2)c(Br)c1 | 0 | 99* | 36 | 0 | -4
COc1ccc2nc(N(CCN(C)C)C(=O)/C=C/c3cccs3)sc2c1 | 0 | 47 | 51 | . | .
CC(C)(C)Nc1nc(NN)nc(NC(C)(C)C)n1 | 0 | 81* | ? | -10 | -1
Cc1c(/C=N/Nc2ccc(C(=O)O)cc2)c2ccccc2n1C | . | . | -7 | -65* | -65
O=C(O)CSCc1cnn(-c2ccccc2)c1-n1cccc1 | 0 | -1 | -5 | 0 | -7
CC(=O)c1ccc(OCC(O)CN2CCN(CC(O)COc3ccc(C(C)=O)cc3)CC2)cc1 (centres undefined) | 0 | -8 | -11 | -5 | -8
O=C(N/N=C/c1c[nH]c2ccccc12)c1ccccc1 | . | . | 1 | 7 | 20
O=C(O)CSc1nc2ccccc2nc1Cc1ccccc1F | . | . | -10 | 23 | 54*
COc1ccccc1CNc1ncc(-c2ccc(F)cc2)n1C | . | . | -10 | -6 | -4
COc1ccc(S(=O)(=O)N2CCOCC2)cc1NC(=O)COc1ccccc1OC | . | . | 2 | -2 | 7
O=C(CN(c1ccccc1)S(=O)(=O)c1ccccc1)NCCSCc1ccco1 | 0 | 68* | 14 | 8 | 11
CC(C)(C)OC(=O)N1CCC(c2c(C(=O)NCC3CCN(C4CCCC4)C3)cnn2-c2ccccc2Cl)CC1 (centres undefined) | . | . | 32 | 7 | 2
O=S(=O)(c1ccc(NC(=S)NCCC(c2ccccc2)c2ccccc2)cc1)N1CCOCC1 | 0 | 60* | 61* | 5 | 11
CCOc1ccc(NC(=S)N(CCc2c(C)[nH]c3ccc(C)cc23)Cc2cccnc2)cc1 | 0 | 100* | 49 | 6 | 10
CCCOc1ccc(C(C(=O)OCCN(CC)CC)c2ccccc2)cc1 (centres undefined) | 0 | 99* | 5 | 7 | 21
CSc1cccc(NS(=O)(=O)c2ccc(F)cc2)c1 | 0 | 55* | -7 | -1 | 14
O=[N+]([O-])c1ccc(C(O)CN=Cc2ccc(O)cc2O)cc1 (centres undefined) | 0 | -1 | -51 | -5 | -9
Cc1ccc(-n2nc(C(=O)O)c3ccccc3c2=O)cc1C | 0 | -4 | -19 | -3 | -16
O=C(COc1ccccc1Cl)N1CCN(c2ccccn2)CC1 | . | . | -6 | 0 | -20
O=C(CN1CCN(Cc2ccccc2Cl)CC1)N=Nc1c(O)[nH]c2ccccc12 | 0 | 7 | 12 | 12 | 52*
COC(=O)c1ccc(CNC(=O)C2CCC(=O)N(CCN3CCOCC3)C2)cc1 (centres undefined) | . | . | -24 | -3 | -6
CCC(C)C(NC(C)=O)C(=O)NC(=O)NC(c1ccccc1)c1ccccc1 (centres undefined) | 0 | 7 | 16 | -3 | 1
CCCCC(=O)Nc1nnc(SCC(=O)NCC2CCCO2)s1 (centres undefined) | . | . | 19 | -2 | -7
CCn1c(SCC(=O)O)nnc1-c1cccnc1 | 0 | -1 | -11 | -8 | 0
C/C(=N\NC(=O)c1cccc(Br)c1)c1cccc(NC(=O)c2ccc(C)o2)c1 | 0 | 56* | -10 | 10 | -5
SMILES | Hsp70 act | Lmaj promast | T cruzi repl | HSF1 inhib | HSF-1 act
CS(=O)(=O)Nc1ccc(C(=O)Nc2cccc([N+](=O)[O-])c2)cc1 | 1 | 0 | 1 | 2 | 1
Nc1nc2c(c(=O)[nH]1)C(c1cccc3ccccc13)C1=C(N2)c2ccccc2C1=O (centres undefined) | 0 | 2 | . | . | .
CCc1cccc2c1NC1(CCCC1)CC2C (centres undefined) | . | . | 29 | 7 | 29
COc1ccc(Nc2nnc(Cc3ccncc3)c3ccccc23)c(OC)c1 | . | . | 20 | -2 | 6
c1ccc2c(c1)nc(N1CCCCCC1)c1ccccc12 | . | . | 9 | -6 | 0
COc1ccc(C(=S)N2CCN(C)CC2)cc1 | 0 | 85* | -1 | -3 | 5
O=C(NC1CCN(Cc2ccccc2)CC1)C1CCN(S(=O)(=O)c2ccc(Cl)cc2)CC1 | . | . | 47 | -1 | -4
Cc1ccc(O)c(NC(=O)c2cc(-c3ccccc3)on2)c1 | . | . | -2 | 65 | 96*
COc1cc(/C=N/NC(=O)c2c(-c3c(Cl)cccc3Cl)noc2C)ccc1OCC(N)=O | . | . | 2 | 1 | 4
Cc1cccc(NC(=S)NC(=O)c2ccc(Br)o2)c1C | 0 | -2 | -17 | 44 | 92*
O=C1c2ccc([N+](=O)[O-])cc2S(=O)(=O)N1Cc1ccccc1 | . | . | -12 | -2 | 28
Cc1ccc(C(C)C)c(OCC(=O)NNC(=O)C(C(C)C)N2C(=O)c3ccccc3C2=O)c1 (centres undefined) | 0 | 35 | 5 | 6 | 12
CCC1C/C(=C\c2cccnc2)C(=O)/C(=C/c2cccnc2)C1 (centres undefined) | 25* | 100* | . | . | .
Cc1ccc2nsnc2c1S(=O)(=O)NCCc1c(C)[nH]c2ccc(F)cc12 | 0 | 98* | 3 | -1 | 5
COc1ccc(NC(=O)NC2(C)CCS(=O)(=O)C2)cc1 (centres undefined) | . | . | -9 | -11 | 7
Cc1cc(C)nc(/N=C(\N)Nc2cccc(OCc3ccccc3)c2)n1 | . | . | -14 | -11 | -8
O=C1C=C(c2ccc3c(c2)OCO3)CCC1 | . | . | -9 | -5 | 2
COc1ncccc1-c1nnn(-c2ccc(C)cc2)n1 | 0 | -5 | -4 | 27 | 19
CSCCC(NC(=O)c1ccc([N+](=O)[O-])cc1Cl)C(=O)OCC(=O)NC1CCCC(C)C1C (centres undefined) | 0 | 60* | -8 | 2 | 18
N#Cc1cc2c(nc1SCC(N)=O)CCCCC2 | 0 | -4 | -5 | 7 | 11
[O-]/C(=C(\C(=S)Nc1ccc(SC(F)F)cc1)[n+]1ccccc1)c1ccc(Cl)cc1Cl | 0 | 84* | 23 | -3 | 16
CCCC(=O)NC(c1ccc(OC)cc1)c1ccc2cccnc2c1O (centres undefined) | 0 | 100* | 74* | 1 | 10
CCc1ccc(/C=N/NC(=O)c2nnn(-c3nonc3N)c2CN2CCOCC2)cc1 | . | . | -1 | -6 | 8
O=C(CSc1nnc(-c2ccncc2)n1Cc1ccccc1)NC1CCCc2ccccc21 (centres undefined) | 0 | 83* | 50 | -4 | -3
Cc1cccc(C2=N/C(=C\c3cccs3)C(=O)O2)c1 | 0 | -5 | -6 | -7 | -5
COc1ccccc1C(=O)Nc1ccnn1C1CCN(Cc2ncc[nH]2)CC1 | . | . | 6 | -3 | -19
O=c1cc(CN2CCC(Cc3ccccc3)CC2)nc2sccn12 | 0 | 88* | 9 | -6 | 8
O=C(Nc1ccc(Cl)c(Cl)c1)c1ccc2c(c1)OCO2 | . | . | 4 | 64 | 88*
Cc1nc([N+](=O)[O-])cn1-c1nc2ccccn2c1[N+](=O)[O-] | . | . | 0 | -4 | -18
